# Data taken from ChEMBL document CHEMBL1131019, “Minimal-size, constrained corticotropin-releasing factor agonists with i-(i+3) Glu-Lys and Lys-Glu bridges” (1998).
# Experiments:
# Format in all cases: functional, Pituitary gland cell
# Rattus norvegicus [1] = organism: Rattus norvegicus; assay: Percent in vito intrinsic activity (IA) was evaluated in pituitary cell culture assay
# In short: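 ACTH release assay in cultured rat anterior pituitary cells from male Sprague–Dawley rats: 3-day culture, 1 h preincubation in 0.1% BSA medium, 3 h peptide exposure, ACTH in medium by radioimmunoassay. Intrinsic activity = ACTH released at maximal analogue dose divided by ACTH released at maximal CRF dose, ×100.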
# Rattus norvegicus [2] = organism: Rattus norvegicus; assay: In vitro for agonist activity by measuring release of ACTH by rat pituitary cells in culture relative to human Corticotropin-Releasing factor (CRF)
# In short: (§1)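 Male Sprague–Dawley rat anterior pituitary cells, collagenase-dissociated, plated at 0.16 × 10⁶ cells/well in 2% FBS medium. After 3 days, washed into 0.1% BSA medium, preincubated 1 h, washed again, then exposed to peptide for 3 h. Medium ACTH measured by radioimmunoassay.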
# Rattus norvegicus [3] = organism: Rattus norvegicus; assay: Agonist activity by measuring release of ACTH by rat pituitary cells in culture relative to ovine Corticotropin-Releasing factor (CRF); in short: as §1
smiles,measurement,setting,value
CCCC[C@H](NC(=O)[C@H](CCC(=O)O)NC(=O)[C@H](CC(C)C)NC(=O)[C@H](CCCC)NC(=O)[C@H](CCC(=O)O)NC(=O)[C@H](CCCN=C(N)N)NC(=O)[C@H](CC(C)C)NC(=O)[C@H](CC(C)C)NC(=O)[C@H](Cc1c[nH]cn1)NC(=O)[C@@H](Cc1ccccc1)NC(=O)[C@@H](NC(=O)[C@H](CC(C)C)NC(=O)[C@H](CC(=O)O)NC(=O)[C@H](CC(C)C)NC(C)=O)[C@@H](C)O)C(=O)N[C@@H](C)C(=O)N[C@@H](CCCCN)C(=O)N[C@@H](C)C(=O)N[C@@H](CCC(=O)O)C(=O)N[C@@H](CCC(N)=O)C(=O)N[C@@H](CCC(=O)O)C(=O)N[C@@H](C)C(=O)N[C@@H](CCC(=O)O)C(=O)N1C(=O)[C@H](C)NC(=O)[C@H](C)NC(=O)[C@@H](N)CCC(=O)NCCCC[C@H]1C(=O)N[C@@H](CC(N)=O)C(=O)N[C@@H](CCCN=C(N)N)C(=O)N[C@@H](CC(C)C)C(=O)N[C@@H](CC(C)C)C(=O)N[C@@H](CC(C)C)C(=O)N[C@@H](CCC(=O)O)C(=O)N[C@@H](CCC(=O)O)C(=O)N[C@@H](C)C(N)=O,IA,Rattus norvegicus [1],93%
same,Potency,Rattus norvegicus [2],0.073
CCCC[C@H](NC(=O)[C@H](CCC(=O)O)NC(=O)[C@H](CC(C)C)NC(=O)[C@@H](NC(=O)[C@H](CCC(=O)O)NC(=O)[C@H](CCCN=C(N)N)NC(=O)[C@H](CC(C)C)NC(=O)[C@@H]1CCCCNC(=O)CC[C@H](NC(=O)[C@H](CC(C)C)NC(=O)[C@H](CC(=O)O)NC(=O)[C@H](CC(C)C)NC(=O)[C@H](CO)NC(=O)[C@@H](NC(=O)[C@@H]2CCCN2C(=O)[C@@H]2CCCN2C(C)=O)[C@@H](C)CC)C(=O)N[C@H](Cc2ccccc2)C(=O)N[C@@H](Cc2c[nH]cn2)C(=O)N1)C(C)C)C(=O)N[C@@H](C)C(=O)N[C@@H](CCCN=C(N)N)C(=O)N[C@@H](C)C(=O)N[C@@H](CCC(=O)O)C(=O)N[C@@H](CCC(N)=O)C(=O)N[C@@H](CC(C)C)C(=O)N[C@@H](C)C(=O)N[C@@H](CCC(N)=O)C(=O)N[C@@H](CCC(N)=O)C(=O)N[C@@H](C)C(=O)N[C@@H](Cc1c[nH]cn1)C(=O)N[C@@H](CO)C(=O)N[C@@H](CC(N)=O)C(=O)N[C@@H](CCCN=C(N)N)C(=O)N[C@@H](CCCCN)C(=O)N[C@@H](CC(C)C)C(=O)N[C@@H](CCCC)C(=O)N[C@@H](CCC(=O)O)C(=O)N[C@H](C(=O)N[C@H](C(N)=O)[C@@H](C)CC)[C@@H](C)CC,Potency,Rattus norvegicus [3],1.4
CCCC[C@H](NC(=O)[C@H](CCCN=C(N)N)NC(=O)[C@H](CC(C)C)NC(=O)[C@H](CC(C)C)NC(=O)[C@H](CCC(=O)O)NC(=O)[C@H](CC(C)C)NC(=O)[C@H](CC(C)C)NC(=O)[C@H](CC(C)C)NC(=O)[C@H](CC(=O)O)NC(=O)[C@@H](NC(=O)[C@H](CO)NC(=O)[C@@H](NC(=O)[C@@H]1CCCN1C(=O)[C@@H]1CCCN1C(=O)CNC(=O)[C@H](CCC(=O)O)NC(=O)[C@@H]1CCCN1)[C@@H](C)CC)[C@@H](C)CC)C(=O)N[C@@H](CCCC)C(=O)N[C@H](C(=O)N[C@@H](CCC(=O)O)C(=O)N[C@H](C(=O)N[C@@H](CCC(=O)O)C(=O)N[C@@H](CCCCN)C(=O)N[C@@H](CCC(N)=O)C(=O)N[C@@H](CCC(=O)O)C(=O)N[C@@H](CCCCN)C(=O)N[C@@H](CCC(=O)O)C(=O)N[C@@H](CCCCN)C(=O)N1C(=O)[C@@H](C)NC(=O)[C@H](CCC(N)=O)NC(=O)[C@@H](N)CCC(=O)NCCCC[C@H]1C(=O)N[C@H](CC(N)=O)C(=O)N[C@H](CC(N)=O)C(=O)N[C@H](CCCN=C(N)N)C(=O)N[C@H](CC(C)C)C(=O)N[C@H](CC(C)C)C(=O)N[C@H](CC(C)C)C(=O)N[C@H](CC(=O)O)C(=O)N[C@@H](C(=O)N[C@@H](C(N)=O)[C@H](C)CC)[C@H](C)O)[C@@H](C)CC)[C@@H](C)CC,Potency,Rattus norvegicus [3],5.73
CCCC[C@H](NC(=O)[C@H](CCC(=O)O)NC(=O)[C@@H](NC(=O)[C@H](CCCC)NC(=O)[C@H](CC(N)=O)NC(=O)[C@H](CCCN=C(N)N)NC(=O)[C@H](CC(C)C)NC(=O)[C@H](CC(C)C)NC(=O)[C@H](Cc1c[nH]cn1)NC(=O)[C@@H](Cc1ccccc1)NC(=O)[C@@H](NC(=O)[C@H](CC(C)C)NC(=O)[C@H](CC(=O)O)NC(=O)[C@@H](NC(=O)[C@H](CO)NC(=O)[C@@H](NC(=O)[C@@H]1CCCN1C(=O)[C@@H]1CCCN1C(=O)[C@H](CC(=O)O)NC(=O)[C@H](CC(=O)O)NC(=O)[C@@H](N)CC(N)=O)[C@@H](C)CC)[C@@H](C)CC)[C@@H](C)O)[C@@H](C)CC)C(=O)N[C@@H](C)C(=O)N[C@@H](CCCN=C(N)N)C(=O)N[C@H](C(=O)N[C@@H](CCC(=O)O)C(=O)N[C@@H](CC(N)=O)C(=O)N[C@@H](CCC(=O)OC)C(=O)N[C@@H](CCCN=C(N)N)C(=O)N[C@@H](CCC(=O)O)C(=O)N1C(=O)CNC(=O)[C@H](C)NC(=O)[C@@H](N)CCC(=O)NCCCC[C@H]1C(=O)N[C@@H](CC(N)=O)C(=O)N[C@@H](CCCN=C(N)N)C(=O)N[C@@H](CCCCN)C(=O)N[C@@H](Cc1ccc(O)cc1)C(=O)N[C@@H](CC(C)C)C(=O)N[C@@H](CC(=O)O)C(=O)N[C@@H](CCC(=O)O)C(=O)N[C@H](C(N)=O)C(C)C)[C@@H](C)CC,Potency,Rattus norvegicus [2],2.9
CCCC[C@H](NC(=O)[C@H](CCC(=O)O)NC(=O)[C@H](CC(C)C)NC(=O)[C@@H](NC(=O)[C@H](CCC(=O)O)NC(=O)[C@H](CCCN=C(N)N)NC(=O)[C@H](CC(C)C)NC(=O)[C@@H]1CCC(=O)NCCCC[C@H](NC(=O)[C@H](CC(C)C)NC(=O)[C@H](CC(=O)O)NC(=O)[C@H](CC(C)C)NC(=O)[C@H](CO)NC(=O)[C@@H](NC(=O)[C@@H]2CCCN2C(=O)[C@@H]2CCCN2C(C)=O)[C@@H](C)CC)C(=O)N[C@H](Cc2ccccc2)C(=O)N[C@@H](Cc2c[nH]cn2)C(=O)N1)C(C)C)C(=O)N[C@@H](C)C(=O)N[C@@H](CCCN=C(N)N)C(=O)N[C@@H](C)C(=O)N[C@@H](CCC(=O)O)C(=O)N[C@@H](CCC(N)=O)C(=O)N[C@@H](CC(C)C)C(=O)N[C@@H](C)C(=O)N[C@@H](CCC(N)=O)C(=O)N[C@@H](CCC(N)=O)C(=O)N[C@@H](C)C(=O)N[C@@H](Cc1c[nH]cn1)C(=O)N[C@@H](CO)C(=O)N[C@@H](CC(N)=O)C(=O)N[C@@H](CCCN=C(N)N)C(=O)N[C@@H](CCCCN)C(=O)N[C@@H](CC(C)C)C(=O)N[C@@H](CCCC)C(=O)N[C@@H](CCC(=O)O)C(=O)N[C@H](C(=O)N[C@H](C(N)=O)[C@@H](C)CC)[C@@H](C)CC,Potency,Rattus norvegicus [3],0.0004
